Among the data in ChEMBL document CHEMBL1148028, “Design and synthesis of urea and thiourea derivatives and their inhibitory activities on lipopolysaccharide-induced NO production” (Bioorg Med Chem Lett, 2007) are Activity, inhibition and IC50 values, retold here.

Active and inactive are the calls of the source. The rule behind the calls is not given here.

One assay relates to RAW. Put plainly: Inhibition of iNOS protein expression in LPS-stimulated mouse RAW 264.7 cells at 10 uM after 20 hrs by Western blot analysis. In kind it is functional, cell-based.
Conditions: not given
The method in brief:
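Cells (1.5 × 10⁶ per 60-mm dish) given LPS (1 µg/mL) with or without compound for 20 h, then lysed. 20 µg lysate protein run on 8% SDS-PAGE, blotted to PVDF, probed for mouse iNOS and actin, ECL detection. iNOS band density normalized to actin; means ± SD of three densitometric analyses.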
For orientation: A western blot detects proteins with antibodies after separation by electrophoresis.
As for `CNC(=S)Nc1ccc(OCCn2c3ccccc3c3ccccc32)cc1`, the outcome was Active.

The subject of another assay is RAW. Put plainly: Inhibition of LPS-induced NO production in RAW 264.7 cells at 0.1 uM after 20 hrs. In kind it is functional. The note with it: Mus musculus.
What is called inhibition is the change of the read-out against control, counted positive when it falls. `N=C(N)NN` [PIMAGEDINE] had an inhibition at 0.1 µM of 85%.

Another assay deals with RAW. In words: Inhibition of LPS-induced NO production in RAW 264.7 cells at 5 uM after 20 hrs. The note with it: Mus musculus. The class given is functional, cell-based. The method in brief:
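Cells plated in 10% FBS–DMEM for 24 h, then given 1% FBS medium with LPS (1 µg/mL) plus compound for 20 h. Accumulated nitrite assayed by Griess reaction (10 min, room temp), absorbance 570 nm, quantified by sodium nitrite calibration. Percent inhibition relative to LPS-only control, n = 3.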
`NC(=O)Nc1ccc(OCCn2c3ccccc3c3ccccc32)cc1` registered an inhibition at 5 µM of 24%.

For the molecule `CCN(C(N)=O)c1ccc(OCCn2c3ccccc3c3ccccc32)cc1`, testing at 5 µM gave an inhibition of 25%.

As for `CC(C)NC(=O)Nc1ccc(OCCn2c3ccccc3c3ccccc32)cc1`, the inhibition at 5 µM was 15%. The molecule `CCNC(=O)Nc1ccc(OCCn2c3ccccc3c3ccccc32)cc1` returned an inhibition at 5 µM of 30%. Molecule `CCN(C(N)=S)c1ccc(OCCn2c3ccccc3c3ccccc32)cc1` yielded an inhibition at 5 µM of 33%. On the same count and under the same terms, the value for `CCOC(=O)CNC(=O)Nc1ccc(OCCn2c3ccccc3c3ccccc32)cc1` was 38%. `CCOC(=O)CNC(=S)Nc1ccc(OCCn2c3ccccc3c3ccccc32)cc1` displayed an inhibition at 5 µM of 41%.

One may read the IC50 as the concentration needed to halve the response being measured. The low end stands for greater potency, the high end for weaker potency. As to `O=C(O)CNC(=S)Nc1ccc(OCCn2c3ccccc3c3ccccc32)cc1`, the IC50 was 153 nM and the inhibition at 5 µM was 87%. In the case of `CN(C(N)=O)c1ccc(OCCn2c3ccccc3c3ccccc32)cc1`, the inhibition at 5 µM worked out at 8%.

The molecule `CCCNC(=O)Nc1ccc(OCCn2c3ccccc3c3ccccc32)cc1` yielded an inhibition at 5 µM of 14%. For `CNC(=S)Nc1ccc(OCCn2c3ccccc3c3ccccc32)cc1`, the IC50 stood at 730 nM and 5 µM produced 80% inhibition. `NC(=O)N(CC1CC1)c1ccc(OCCn2c3ccccc3c3ccccc32)cc1` displayed an IC50 of 3120 nM and an inhibition at 5 µM of 61%. On to `O=C(Nc1ccccc1)Nc1ccc(OCCn2c3ccccc3c3ccccc32)cc1`, for which 5 µM produced 28% inhibition.

As to `O=C(O)CNC(=O)Nc1ccc(OCCn2c3ccccc3c3ccccc32)cc1`, the inhibition at 5 µM stood at 43%.

For `CCNC(=S)Nc1ccc(OCCn2c3ccccc3c3ccccc32)cc1`, the IC50 is 901 nM and the inhibition at 5 µM came out at 90%.

On to `NC(=S)N(CC1CC1)c1ccc(OCCn2c3ccccc3c3ccccc32)cc1`, for which 5 µM produced 34% inhibition.

The molecule `NC(=S)Nc1ccc(OCCn2c3ccccc3c3ccccc32)cc1` came in with an IC50 of 5310 nM and an inhibition at 5 µM of 55%.

For the next assay, the system named is RAW. In words: Inhibition of iNOS mRna expression in LPS-stimulated mouse RAW 264.7 cells at 10 uM after 6 hrs by RT-PCR analysis.
Conditions: not given
In kind it is functional, cell-based. An outline of the steps:
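Cells (1.8 × 10⁶ per 60-mm dish) stimulated with LPS (1 µg/mL) with or without compound for 6 h, washed twice with PBS. Total RNA extracted with Trizol; iNOS and β-actin mRNA assessed by RT-PCR.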
On to `CNC(=S)Nc1ccc(OCCn2c3ccccc3c3ccccc32)cc1`, for which the outcome was Active.
